{"data": "Results pooled from the literature", "target": "Sodium-dependent serotonin transporter (SLC6A4, Homo sapiens, UniProt P31645)", "note": "Each line is one published result; the experiments were not run side by side."}
{"SMILES": "C[C@H](NC(=O)Nc1cc2[nH]ncc2c(CO)n1)c1ccccn1", "assay": "cell-free assay", "setting": "10 µM", "inhibition": "-0.787%"}
{"SMILES": "C[C@H](C(=O)N[C@H]1COc2ccccc2[C@@H]1S(C)(=O)=O)c1ccc(F)cc1", "assay": "transporter uptake, inhibitor", "setting": "10 µM", "inhibition": "11%"}
{"SMILES": "COCc1c(-c2cc3cc(C)cc(OC)c3s2)c2c(N)ncnn2c1CN1CCNC(=O)C1", "assay": "ligand displacement, radioligand", "setting": "10 µM", "inhibition": "3%"}
{"SMILES": "CCc1ccccc1C(=O)Nc1n[nH]c2c(C)c(F)c(C3C(C#N)=C(C)N(C)C(C)=C3C#N)cc12", "assay": "ligand displacement", "setting": "10 µM", "inhibition": "-6.24%"}
{"SMILES": "c1ccc(C(NCCNC(c2ccccc2)c2ccccc2)c2ccccc2)cc1", "assay": "transporter uptake, inhibitor", "setting": "10 µM", "inhibition": "29%"}
{"SMILES": "COc1ccc(S(=O)(=O)N2CCCCC2)cc1C", "assay": "ligand displacement, radioligand", "setting": "10 µM", "inhibition": "< 30%"}
{"SMILES": "Clc1ccc2c(C3CCN(CCc4c[nH]c5ccccc45)CC3)c[nH]c2c1", "assay": "ligand displacement, radioligand", "setting": "10 µM", "inhibition": "99%"}
{"SMILES": "CN(CCN1CCC(OC(=O)Nc2ccccc2-c2ccccc2)CC1)C(=O)c1ccc(CN2CCC(C(N)=O)CC2)cc1", "assay": "ligand displacement, radioligand", "setting": "1 µM", "inhibition": "-1%"}
{"SMILES": "CCN(CC)CCCC[C@H](NC(=O)[C@H](CC(C)C)NC(=O)[C@H](C)NC(=O)[C@H](Cc1ccccc1)NC(=O)c1ccc(C(C)(C)C)cc1)C(=O)N[C@@H](CO)C(=O)OC", "assay": "ligand displacement, radioligand", "setting": "10 µM", "inhibition": "5%"}
{"SMILES": "CC(C)N1CCC[C@H]1CNC(=O)c1cn(C2CCCC2)c(=O)c2c1c1ccccc1n2C", "assay": "ligand displacement, radioligand", "setting": "10 µM", "inhibition": "22%"}
